# Source: ChEMBL document CHEMBL5108057, “Development of MAO-A and 5-HT2AR Dual Inhibitors with Improved Antidepressant Activity” (J Med Chem, 2022)
# pIC50: −log10 of the molar value. Active and inactive are the calls of the source. The calls are words filed in the database; no cut-off is given here.
# Columns and labels:
# [1] = target: T1, Amine oxidase [flavin-containing] B (Homo sapiens, UniProt P27338); test: Inhibition of MAO-B (unknown origin) using p-tyramine as substrate preincubated for 15 mins followed by substrate addition and measured after 15 mins by Amplex red fluorescence based microplate reader assay
# T1 sequence (P27338 whole entry): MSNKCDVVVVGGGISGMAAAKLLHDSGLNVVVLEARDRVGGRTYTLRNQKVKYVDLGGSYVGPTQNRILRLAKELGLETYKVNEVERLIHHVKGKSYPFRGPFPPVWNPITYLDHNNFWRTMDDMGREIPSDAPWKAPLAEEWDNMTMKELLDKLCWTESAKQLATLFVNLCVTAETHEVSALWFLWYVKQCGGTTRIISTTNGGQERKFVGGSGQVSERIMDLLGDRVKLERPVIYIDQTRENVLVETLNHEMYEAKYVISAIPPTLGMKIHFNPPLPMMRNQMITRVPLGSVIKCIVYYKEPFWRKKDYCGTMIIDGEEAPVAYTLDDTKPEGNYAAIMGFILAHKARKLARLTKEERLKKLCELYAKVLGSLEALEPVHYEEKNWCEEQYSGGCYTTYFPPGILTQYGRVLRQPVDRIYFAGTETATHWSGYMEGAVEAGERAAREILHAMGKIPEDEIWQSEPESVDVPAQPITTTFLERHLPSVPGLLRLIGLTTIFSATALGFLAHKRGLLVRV
# [2] = test system: Mus musculus; test: Antidepressant activity in reserpine-induced ICR mouse model assessed as increase in movement speed at 10 to 20 mg/kg pretreated with reserpine for 3 days followed by compound addition for 1 week by open field test; format: functional, organism-based; details: dose 10-20 mg/kg, time 1.0 weeks
# How it was run: (§1)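 Body weight was recorded daily. OFT: 5 min session scoring distance, speed, rearing and dejection. FST and TST: 6 min, with immobility scored over the last 4 min. Mean ± SD, n = 6; one-way ANOVA and t-test.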
# [3] = test system: Mus musculus; test: Antidepressant activity in reserpine-induced ICR mouse model assessed as decrease in number of dejection at 10 to 20 mg/kg pretreated with reserpine for 3 days followed by compound addition on day 4 to 10 by open field test; format: functional, organism-based; details: dose 10-20 mg/kg, time 6.0 day; how it was run: as §1
# [4] = test system: Mus musculus; test: Antidepressant activity in chronic unpredictable mild stress ICR mouse model assessed as reduction in depression-like behavior at 10 mg/kg administered for 2 weeks by open field test; format: functional, organism-based
# How it was run: (§2)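 ICR mice received CUMS for 4 weeks: 11 stressors given randomly twice daily, 42 days in total. OFT: 5 min session scoring distance, speed, rearing and dejection. FST/TST: 6 min, with immobility scored over the last 4 min. Sucrose preference test was also run. Mean ± SD, n = 6.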
# [5] = test system: Mus musculus; test: Antidepressant activity in chronic unpredictable mild stress ICR mouse model assessed as decrease in immobility time at 10 to 20 mg/kg measured after 2 weeks by tail suspension test; format: functional, organism-based; details: dose 10-20 mg/kg; how it was run: as §2
# [6] = Toxicity in mouse assessed as toxic effect on liver at 10 to 20 mg/kg by H and E staining based assay; format: organism-based; details: in vivo, dose 10-20 mg/kg
# How it was run: (§3)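 Mice given compound at 10 or 20 mg/kg, with fluoxetine 20 mg/kg as comparator. Paraffin tissue sections of 4 μm were cut. Staining: hematoxylin 5 min, 75% HCl-ethanol differentiation 30 s, eosin 2 min. Organs (liver, kidney, lung, heart, spleen) examined at ×400; hippocampus (CA1, CA3, DG) at ×200.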
# [7] = Toxicity in mouse assessed as toxic effect on kidney at 10 to 20 mg/kg by H and E staining based assay; format: organism-based; details: in vivo, dose 10-20 mg/kg; how it was run: as §3
compound,measurement,setting,value
O=C1c2ccccc2-c2nccc3cc(OCCCCCN4CCN(c5ccccc5F)CC4)cc1c23,pIC50,[1],5.98
same,Activity,[2],Active
same,Activity,[3],Active
same,Activity,[4],Active
same,Activity,[5],Active
same,Activity,[6],Non-Toxic
same,Activity,[7],Non-Toxic
